Converted amounts (≈) assume the structure as drawn.
Experiments:
[1] = tested on: Human immunodeficiency virus 1; assay: Antiviral activity against HIV-1 NL4-3 infected in human TZM-bl cells assessed as inhibition of viral replication after 2 days by luciferase reporter gene based luminescence assay; type: functional, organism-based; conditions: Human immunodeficiency virus 1, NL4-3, TZM-bl, 48 h
Summary of the method: (§1)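 Single-round infection of TZM-bl cells with 200 TCID50 virus (NL4-3 for wild type) in the presence of graded compound concentrations. Luciferase luminescence was read two days after infection. Run at least in triplicate; mean ± SD reported.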

[2] = Selectivity index, ratio of CC50 for human TZM-bl cells to EC50 for HIV-1NL4-3; type: toxicity, cell-based; conditions: read-out: Ratio CC50/EC50
[3] = Cytotoxicity against human TZM-bl cells after 4 days by XTT assay; type: cell-based; conditions: 96 h
Summary of the method: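 TZM-bl cells (5 × 10^5/mL) exposed to graded compound concentrations at 37 °C for 4 days. XTT (1 mg/mL) with 0.02 μM PMS added, and absorbance at 450 nm read after 4 h.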

[4] = tested on: Human immunodeficiency virus 1; assay: Ratio of EC50 for HIV-1 harboring reverse transcriptase K101E mutant to EC50 for wild type HIV-1 NL4-3; type: functional
[5] = tested on: Human immunodeficiency virus 1; assay: Antiviral activity against multidrug-resistant HIV-1 RTMDR infected in human TZM-bl cells assessed as inhibition of viral replication after 2 days by luciferase reporter gene based luminescence assay; type: functional, organism-based; conditions: Human immunodeficiency virus 1, RTMDR, 48 h; summary of the method: as §1
[6] = Aqueous solubility of the compound at pH 2.0 after 4 hrs; type: physicochemical; conditions: for solubility: buffer, pH 2, 4 h; for solubility at 4 h: aqueous, pH 2
[7] = tested on: Human immunodeficiency virus 1; assay: Antiviral activity against HIV-1 harboring reverse transcriptase E138K mutant infected in human TZM-bl cells assessed as inhibition of viral replication after 2 days by luciferase reporter gene based luminescence assay; type: functional, organism-based; conditions: Human immunodeficiency virus 1, TZM-bl, 48 h; summary of the method: as §1
Liver microsomes [8] = assay: Half life in human liver microsomes at 1 uM; type: ADME, Microsome
Summary of the method: (§2)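 Compound at 1 μM final in 0.1 M potassium phosphate pH 7.4 with 0.1 mg/mL human liver microsomes and 5 mM MgCl2, 37 °C. Started with NADPH (1.0 mM final) and quenched with ice-cold ACN at 0, 5, 15, 30, 60 min; duplicate.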

[9] = tested on: Human immunodeficiency virus 1; assay: Antiviral activity against HIV-1 harboring reverse transcriptase K101E mutant infected in human TZM-bl cells assessed as inhibition of viral replication after 2 days by luciferase reporter gene based luminescence assay; type: functional, organism-based; conditions: Human immunodeficiency virus 1, TZM-bl, 48 h
Summary of the method: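 Single-round infection of TZM-bl cells with 200 TCID50 virus (NL4-3 for wild type) in the presence of graded compound concentrations. Luciferase luminescence was read two days after infection. […] Run at least in triplicate; mean ± SD reported.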

[10] = Aqueous solubility of the compound at pH 7.4 after 4 hrs; type: physicochemical; conditions: buffer, pH 7.4, 4 h
[11] = tested on: Human immunodeficiency virus 1; assay: Ratio of EC50 for multidrug-resistant HIV-1 RTMDR to EC50 for wild type HIV-1 NL4-3; type: functional
Liver microsomes [12] = assay: Intrinsic clearance in human liver microsomes at 1 uM; type: ADME, Microsome; summary of the method: as §2
[13] = tested on: Human immunodeficiency virus 1; assay: Ratio of EC50 for HIV-1 harboring reverse transcriptase E138K mutant to EC50 for wild type HIV-1 NL4-3; type: functional
Caco-2 = assay: Apparent permeability of the compound in human Caco2 cells; type: ADME, cell-based

Row | Compound | EC50 [1] [nM] | selectivity ratio [2] | CC50 [3] [nM] | solubility [6] [µg/mL] | t1/2 (Liver microsomes [8]) [min] | solubility [10] [µg/mL] | intrinsic clearance (CLint) (Liver microsomes [12]) [µL/min/mg] | other results
1 | Cc1cc(CCC#N)cc(C)c1Oc1cc(Nc2ccc(C#N)cc2)c(N)cc1S(N)(=O)=O | 380 | 29.2 | 11100 | – | – | – | – | –
2 | CNC(=O)c1cc(N)c(Nc2ccc(C#N)cc2)cc1Oc1c(C)cc(CCC#N)cc1C | 2.73 | > 3330 | > 9100 | 44.7 (≈ 102 µM) | 55.7 | 8.28 (≈ 18.8 µM) | 120 | Ratio EC50 [4]: 5.1; EC50 [5]: 8 nM; EC50 [7]: 10 nM; EC50 [9]: 14 nM; Ratio EC50 [11]: 2.9; Ratio EC50 [13]: 3.7
3 | CNC(=O)c1cc(N)c(Nc2ccc(C#N)cc2)cc1Oc1c(C)cc(/C=C/C#N)cc1C | – | > 1610 | > 9200 | – | 44.8 | – | 150 | –
4 | Cc1cc(CCC#N)cc(C)c1Oc1cc(Nc2ccc(C#N)cc2)c(N)cc1N | 7.3 | > 3420 | > 25000 | – | – | – | – | –
5 | Cc1cc(/C=C/C#N)cc(C)c1Oc1cc(Nc2ccc(C#N)cc2)c(N)cc1C(=O)O | – | 65 | – | – | – | – | – | –
6 | Cc1cc(/C=C/C#N)cc(C)c1Oc1cc(Nc2ccc(C#N)cc2)c(N)cc1[N+](=O)[O-] | 0.63 | – | > 24400 | 0.29 (≈ 0.682 µM) | 47.8 | 0.29 (≈ 0.682 µM) | – | Papp (Caco-2): < 2 ×10⁻⁶ cm/s
7 | Cc1cc(CCC#N)cc(C)c1Oc1cc(Nc2ccc(C#N)cc2)c(N)cc1C(=O)NN | 19.1 | > 1190 | > 22700 | – | – | – | – | –
8 | Cc1cc(CCC#N)cc(C)c1Oc1cc(Nc2ccc(C#N)cc2)c(N)cc1C(F)(F)F | 1.13 | – | > 7100 | – | 55.7 | 0.24 (≈ 0.533 µM) | 120 | –
9 | Cc1cc(CO)cc(C)c1Oc1cc(Nc2ccc(C#N)cc2)c(N)cc1CO | 10 | 1590 | 15900 | – | – | – | – | –
10 | Cc1cc(/C=C/C#N)cc(C)c1Oc1cc(Nc2ccc(C#N)cc2)c(N)cc1C(N)=O | – | > 27100 | > 23600 | – | – | – | – | Ratio EC50 [4]: 9.5; EC50 [5]: 1.8 nM; solubility at 4 h [6]: 2.09 µg/mL (≈ 4.94 µM); EC50 [7]: 9 nM; EC50 [9]: 8.3 nM; Ratio EC50 [11]: 2.1; Ratio EC50 [13]: 10.3
11 | CNC(=O)c1cc2ncn(-c3ccc(C#N)cc3)c2cc1Oc1c(C)cc(/C=C/C#N)cc1C | > 220 | – | > 890000 | – | – | – | – | –
12 | CNC(=O)c1cc2ncn(-c3ccc(C#N)cc3)c2cc1Oc1c(C)cc(CCC#N)cc1C | > 220 | – | > 890000 | – | – | – | – | –
13 | Cc1cc(/C=C/C#N)cc(C)c1Oc1cc(Nc2ccc(C#N)cc2)c(N)cc1CO | – | 30800 | – | – | – | – | – | Ratio EC50 [4]: 6.4; EC50 [5]: 0.4 nM; solubility at 4 h [6]: 20.9 µg/mL (≈ 50.9 µM); EC50 [7]: 3.9 nM; EC50 [9]: 3.4 nM; Ratio EC50 [11]: 0.7; Ratio EC50 [13]: 7.4
14 | Cc1cc(C#N)cc(C)c1Oc1cc(Nc2ccc(C#N)cc2)c(N)cc1C(F)(F)F | 3.79 | 3510 | 13300 | 0.96 (≈ 2.27 µM) | – | 0.26 (≈ 0.616 µM) | – | –
15 | Cc1cc(/C=C/C#N)cc(C)c1Oc1cc(Nc2ccc(C#N)cc2)c(N)cc1C(F)(F)F | 9.38 | 1600 | 15000 | 0.42 (≈ 0.937 µM) | 45 | 0.24 (≈ 0.535 µM) | 150 | –
16 | CC(=O)/C=C/c1cc(C)c(Oc2cc(Nc3ccc(C#N)cc3)c(N)cc2C(F)(F)F)c(C)c1 | 10.9 | > 789 | > 8600 | – | – | – | – | –
17 | Cc1cc(CCC#N)cc(C)c1Oc1cc(Nc2ccc(C#N)cc2)c(N)cc1CO | 0.39 | > 61000 | > 23800 | 89.8 (≈ 218 µM) | 20.9 | 18.8 (≈ 45.6 µM) | 330 | Ratio EC50 [4]: 8.7; EC50 [5]: 1.8 nM; EC50 [7]: 2.9 nM; EC50 [9]: 3.4 nM; Ratio EC50 [11]: 4.6; Ratio EC50 [13]: 7.4
18 | Cc1cc(CCC#N)cc(C)c1Oc1cc(Nc2ccc(C#N)cc2)c(N)cc1C(=O)O | 96 | 149 | 14300 | – | – | – | – | –
19 | Cc1cc(/C=C/C#N)cc(C)c1Oc1cc(Nc2ccc(C#N)cc2)c(N)cc1S(N)(=O)=O | 93.7 | > 233 | > 21800 | – | – | – | – | –
20 | CC(=O)CCc1cc(C)c(Oc2cc(Nc3ccc(C#N)cc3)c(N)cc2C(F)(F)F)c(C)c1 | 6.85 | 1620 | 11100 | 0.28 (≈ 0.599 µM) | – | 0.16 (≈ 0.342 µM) | – | –
21 | Cc1cc(C#N)cc(C)c1Oc1nc(Nc2ccc(C#N)cc2)nc(N)c1Br [ETRAVIRINE] | 1.51 | – | – | – | – | – | – | –
22 | COC(=O)c1cc(N)c(Nc2ccc(C#N)cc2)cc1Oc1c(C)cc(/C=C/C#N)cc1C | – | > 8320 | > 22800 | – | 283 | – | 20 | –
23 | COC(=O)c1cc(N)c(Nc2ccc(C#N)cc2)cc1Oc1c(C)cc(CCC#N)cc1C | 4.32 | > 5260 | > 22700 | 21.8 (≈ 49.5 µM) | 186 | 1.21 (≈ 2.75 µM) | 40 | Ratio EC50 [4]: 3.2; EC50 [5]: 4.1 nM; EC50 [7]: 7.5 nM; EC50 [9]: 14 nM; Ratio EC50 [11]: 0.9; Ratio EC50 [13]: 1.7
24 | Cc1cc(N)cc(C)c1Oc1cc(Nc2ccc(C#N)cc2)c(N)cc1C(F)(F)F | 13.8 | 1140 | 15800 | – | – | – | – | –
25 | Cc1cc(CCC#N)cc(C)c1Oc1cc(Nc2ccc(C#N)cc2)c(N)cc1C(N)=O | 1.39 | > 6760 | > 9400 | 9.11 (≈ 21.4 µM) | 42 | 0.06 (≈ 0.141 µM) | 160 | –

From ChEMBL document CHEMBL2163272, “Design, synthesis, and preclinical evaluations of novel 4-substituted 1,5-diarylanilines as potent HIV-1 non-nucleoside reverse transcriptase inhibitor (NNRTI) drug candidates” (J Med Chem, 2012)
